Screening results deposited in PubChem by The Scripps Research Institute Molecular Screening Center.
This is a sample that favours compounds with a hit; in the whole collection about 4.6% have one here.
TAAR1 antagonist: human TAAR1 antagonism. Q96RJ0. CHO RD-HGA16 TAAR1, Fluo-8 calcium fluorescence, antagonist. inhibition, % at 3 µM. hit rate 1.5% among 360,000;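 active = inhibition above a per-plate cutoff, the mean inhibition of test compounds on that plate plus 3 SD, cut at about 49% in these data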;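 also: 0% = DMSO plus EC80 beta-PEA response and 100% = DMSO alone without agonist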
Target sequence (Q96RJ0 whole entry, looked up): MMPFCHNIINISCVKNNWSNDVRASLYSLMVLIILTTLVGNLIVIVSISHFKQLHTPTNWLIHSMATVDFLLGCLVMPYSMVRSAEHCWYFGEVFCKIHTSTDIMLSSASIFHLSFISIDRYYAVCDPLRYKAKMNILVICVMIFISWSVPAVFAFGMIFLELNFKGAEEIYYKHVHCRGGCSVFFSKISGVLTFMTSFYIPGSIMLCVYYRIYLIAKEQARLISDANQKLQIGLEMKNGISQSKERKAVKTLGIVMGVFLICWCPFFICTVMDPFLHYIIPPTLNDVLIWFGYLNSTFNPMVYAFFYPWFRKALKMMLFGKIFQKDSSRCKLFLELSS
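Test system: RD-HGA16 CHO cells with stable hTAAR1 and Gα16 / Probe or stimulus: EC80 β-phenethylamine stimulus / Times: seeding 17-24 h prior, 75-min 37 °C, 30-min RT dye loading / Detection: Fluo-8 calcium-sensitive fluorescence / Read-out basis: % inhibition scaled between DMSO and EC80 PEA controls / Repeats: singlicate, one well per test compound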
CHO parental Ca: counter-screen for OX1R antagonists: effect in parental CHO cells | parental CHO-K1, ATP-induced calcium, Fluo-8 fluorescence | inhibition, % at 5.6 µM | hit rate 0.63% among 330,000;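 active = inhibition above that plate's mean sample inhibition plus 3 SD, cut at about 26% in these data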;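 also: 0% = ATP-challenged DMSO wells and 100% = DMSO wells without ATP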
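Material: parental CHO cells / Compound: single nominal dose of 5.6 µM per compound / Signal: Fluo-8 fluorescence / Replicates: singlicate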
OX1R antag-1: antagonists of human orexin 1 receptor; CHO/OX1R cells, Fluo-8 calcium fluorescence, orexin A; inhibition, % at 5 µM; hit rate 0.43% among 330,000; AID 434989;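 active = inhibition above its plate's threshold, mean inhibition of all tested compounds on the plate plus 3 SD, cut at about 37% in these data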;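 also: 0% = orexin A challenge wells and 100% = SB-334867-A antagonist wells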
TAAR1 ag: agonists of human TAAR1; Q96RJ0; CHO RD-HGA16 TAAR1, Fluo-8 calcium fluorescence; vehicle wells 0%, saturating PEA agonist 100%; activation, % at 3 µM; hit rate 0.99% among 360,000; AID 624467;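 active = activation above the mean activation of all test compounds in the run plus 3 SD, cut at about 38% in these data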
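Benchmarks: low control DMSO, high control PEA (EC100); System: CHO RD-HGA16 cells carrying human TAAR1 plus Gα16; Detection: Fluo-8 fluorescence, 5 s baseline then 140 s kinetic read; Schedule: 17-24 h plating, Fluo-8 75 min 37 °C, 30 min RT; Read-out basis: % activation from peak over basal fluorescence ratio, DMSO-to-PEA scaled.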
OX1R antag-2: blocks the human orexin 1 receptor; O43613; OX1R-expressing cells, FRET antagonist read-out; inhibition, % at 6.6 µM; hit rate 1.8% among 330,000; AID 485270; in the data active = inhibition mostly above about 38%, no sharp cut-off; inactive = mostly below about 40%;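 also: 0% = agonist challenge alone and 100% = reference antagonist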
GPR7 antag: human neuropeptides B/W receptor 1 antagonism; P48145; GPR7-expressing cells, fluorescence antagonist assay; inhibition, % at 4.4 µM; hit rate 1.1% among 290,000; in the data active = inhibition above about 16%, passing the limit was not always enough;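 also: cells stimulated with the agonist NPW; 0% = agonist with vehicle and 100% = vehicle without agonist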
nonsel antag count: nonselective antagonist in TAAR1 antagonist counter-screen; shares compounds with TAAR1 antagonist; counterscreen cell line, calcium fluorescence, antagonist mode; inhibition, % at 3 µM; hit rate 77% among 2,400; AID 651780; in the data active = inhibition above about 22%;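 also: CHO-Ga16 host cells stimulated with ATP at an EC80 level; 0% = agonist EC80 plus vehicle and 100% = vehicle without agonist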
TAAR1 antag conf: human TAAR1 antagonism, confirmed; TAAR1-expressing cells, fluorescence antagonist read-out; AID 651785; inhibition, % at 3 µM; hit rate 40% among 2,400; shares compounds with TAAR1 antagonist; in the data active = inhibition above about 49%;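 also: CHO-Ga16 host cells challenged with agonist PEA near its EC80; 0% = agonist at EC80 plus vehicle and 100% = vehicle with no agonist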
Ga16 nonsel ag: counter-screen for TAAR1 antagonists: nonselective Ga16 agonists; shares compounds with TAAR1 antagonist; Ga16-expressing cells, calcium fluorescence, agonist counterscreen; activation, % at 3 µM; hit rate 18% among 2,400; AID 651953; in the data active = activation above about 12%;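 also: 0% = vehicle wells and 100% = saturating stimulus response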
TAAR1 ag counter: counter-screen for human TAAR1 antagonists: TAAR1 agonists; shares compounds with TAAR1 antagonist; hTAAR1 cell line, fluorescence activation, agonist mode; activation, % at 3 µM; hit rate 2% among 2,400; in the data active = activation above about 37%;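 also: CHO cells stably expressing TAAR1 with calcium dye readout; 0% = DMSO vehicle and 100% = full agonist response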
Active calls of the source: *.

Results for Cc1cc(C)cc(OCC(=O)N2N=C(c3cccnc3)CC2(O)C(F)(F)F)c1 (centres undefined) ?
TAAR1 antagonist: 10; CHO parental Ca: -3; OX1R antag-1: -3; TAAR1 ag: 5; OX1R antag-2: 5; GPR7 antag: -5

Results for O=C(COc1ccccc1)N/N=C/c1ccc([N+](=O)[O-])o1 ?
TAAR1 antagonist: 5; CHO parental Ca: 0; OX1R antag-1: -7; TAAR1 ag: 2; OX1R antag-2: 53; GPR7 antag: -6

Results for CCc1cccc(NC(=O)CCC(=O)N2CCSc3ccccc32)c1 ?
TAAR1 antagonist: 60*; CHO parental Ca: -4; OX1R antag-1: 3; TAAR1 ag: 8; OX1R antag-2: 17; GPR7 antag: -8; nonsel antag count: 21; TAAR1 antag conf: 40; Ga16 nonsel ag: 6; TAAR1 ag counter: 10

What do the screens show for `Cc1cccc2c1-c1sc(C(=O)Nc3cccc([N+](=O)[O-])c3C)cc1CO2`?
TAAR1 antagonist: 37; CHO parental Ca: 7; OX1R antag-1: -7; TAAR1 ag: 1; OX1R antag-2: 27; GPR7 antag: -17

Results for O=C(NCC1CCCO1)c1ccc2[nH]c3c(c2c1)CCCC3 (centres undefined) ?
TAAR1 antagonist: -23; TAAR1 ag: -1

Results for CC(C)(C)c1ccc(CNc2ccc([N+](=O)[O-])cn2)cc1 ?
TAAR1 antagonist: 68*; CHO parental Ca: 5; OX1R antag-1: -12; TAAR1 ag: 1; OX1R antag-2: 8; GPR7 antag: 2; nonsel antag count: 14; TAAR1 antag conf: 39; Ga16 nonsel ag: 12*; TAAR1 ag counter: 16

Results for O=C(COc1ccc(Cl)cc1)Nc1ccc(N2CCN(C(=O)c3ccco3)CC2)cc1 ?
TAAR1 antagonist: 80*; CHO parental Ca: -2; OX1R antag-1: 17; TAAR1 ag: 23; OX1R antag-2: 15; GPR7 antag: 1; nonsel antag count: 42*; TAAR1 antag conf: 46; Ga16 nonsel ag: 12*; TAAR1 ag counter: 28

What do the screens show for `N#Cc1cccc(NC(=O)c2cc(C3CCCCN3C(=O)CCCc3ccccc3)on2)c1` (centres undefined)?
TAAR1 antagonist: 61*; TAAR1 ag: 10; nonsel antag count: 34*; TAAR1 antag conf: 54*; Ga16 nonsel ag: 11; TAAR1 ag counter: 14

How did CC(C)(Oc1ccc(Cl)cc1)C(=O)NCC(c1cccs1)N1CCOCC1 (centres undefined) do in these assays?
TAAR1 antagonist: 58*; CHO parental Ca: -8; OX1R antag-1: -9; TAAR1 ag: 9; OX1R antag-2: 19; nonsel antag count: 17; TAAR1 antag conf: 23; Ga16 nonsel ag: 5; TAAR1 ag counter: 1

What do the screens show for `CCCCN(Cc1nc2ccccc2c(=O)[nH]1)C(=O)c1nn(C)c(=O)c2ccccc12`?
TAAR1 antagonist: 15; TAAR1 ag: 6

How did CC(NC(=O)C1CCCN1S(=O)(=O)c1ccc2c(c1)n(C)c(=O)c(=O)n2C)c1ccccc1 (centres undefined) do in these assays?
TAAR1 antagonist: -34; CHO parental Ca: -9; OX1R antag-1: -19; TAAR1 ag: 2; OX1R antag-2: 2; GPR7 antag: 4

How did O=C(Cc1ccc(NC(=O)C2CCCN(C(=O)c3ccccc3)C2)cc1)Nc1cccc(C(=O)N2CCCCC2)c1 (centres undefined) do in these assays?
TAAR1 antagonist: -39; TAAR1 ag: 2

How did O=C(CCCSCCCC(=O)NN=Cc1ccccc1)NN=Cc1ccccc1 do in these assays?
TAAR1 antagonist: 66*; TAAR1 ag: 22; nonsel antag count: 43*; TAAR1 antag conf: 56*; Ga16 nonsel ag: 10; TAAR1 ag counter: 44*
